Calls of active or inactive are those of the source. The rule behind the calls is not given here.
Experiments:
[1] = molecular target: T1, Protein deacetylase HDAC6 (Homo sapiens, UniProt Q9UBN7); assay: (§1) Inhibition of recombinant N-terminal GST-tagged human HDAC6 (1 to 1215 residues) expressed in baculovirus infected sf9 insect cells using p53 (379 to 382 residues) derived fluorogenic peptide RHKKAc as substrate preincubated for 5 to 10 mins followed by substrate addition and further incubated for 2 hrs by fluorescence assay
T1 sequence (Q9UBN7 whole entry): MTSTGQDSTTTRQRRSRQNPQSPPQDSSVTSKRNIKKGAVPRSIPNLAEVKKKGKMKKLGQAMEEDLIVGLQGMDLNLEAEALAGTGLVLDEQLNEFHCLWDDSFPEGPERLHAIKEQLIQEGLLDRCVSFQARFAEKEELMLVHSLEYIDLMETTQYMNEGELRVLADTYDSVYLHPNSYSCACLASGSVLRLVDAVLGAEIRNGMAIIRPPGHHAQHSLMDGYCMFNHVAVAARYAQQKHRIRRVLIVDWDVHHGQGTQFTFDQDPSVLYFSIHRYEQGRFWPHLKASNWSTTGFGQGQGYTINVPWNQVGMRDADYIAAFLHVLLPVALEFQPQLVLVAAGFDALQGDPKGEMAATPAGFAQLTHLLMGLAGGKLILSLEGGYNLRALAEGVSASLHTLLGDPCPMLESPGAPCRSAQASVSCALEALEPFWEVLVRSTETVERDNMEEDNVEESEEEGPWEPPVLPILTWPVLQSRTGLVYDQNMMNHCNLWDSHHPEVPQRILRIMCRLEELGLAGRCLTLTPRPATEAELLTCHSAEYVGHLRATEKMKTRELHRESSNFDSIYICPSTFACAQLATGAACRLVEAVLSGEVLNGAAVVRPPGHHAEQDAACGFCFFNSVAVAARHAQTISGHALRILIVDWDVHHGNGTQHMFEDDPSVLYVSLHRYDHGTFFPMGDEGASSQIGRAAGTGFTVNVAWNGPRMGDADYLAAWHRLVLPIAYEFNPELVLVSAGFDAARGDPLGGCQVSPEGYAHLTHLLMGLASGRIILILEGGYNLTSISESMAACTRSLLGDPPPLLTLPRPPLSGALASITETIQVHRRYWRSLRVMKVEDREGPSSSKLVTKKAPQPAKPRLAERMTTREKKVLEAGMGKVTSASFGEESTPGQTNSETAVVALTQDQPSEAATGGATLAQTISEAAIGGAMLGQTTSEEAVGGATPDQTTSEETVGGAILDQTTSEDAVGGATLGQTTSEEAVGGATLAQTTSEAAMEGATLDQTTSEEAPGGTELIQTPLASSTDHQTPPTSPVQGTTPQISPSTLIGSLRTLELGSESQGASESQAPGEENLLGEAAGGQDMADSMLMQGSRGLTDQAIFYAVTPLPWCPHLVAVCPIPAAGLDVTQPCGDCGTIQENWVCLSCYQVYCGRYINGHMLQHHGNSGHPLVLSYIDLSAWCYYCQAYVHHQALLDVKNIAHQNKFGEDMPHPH

Histone deacetylase 1 = Histone deacetylase 1 (Homo sapiens, UniProt Q13547); assay: as §1, with “full length C-terminal His/FLAG tagged” for “N-terminal GST-tagged”, “HDAC1” for “HDAC6”, “482” for “1215”
Homo sapiens [2] = species on record: Homo sapiens; assay: Selectivity index, ratio of IC50 for recombinant full length C-terminal His/FLAG tagged human HDAC1 (1 to 482 residues) expressed in baculovirus infected sf9 insect cells using p53 (379 to 382 residues) derived fluorogenic peptide RHKKAc as substrate preincubated for 5 to 10 mins followed by …
Homo sapiens [3] = species on record: Homo sapiens; assay: Selectivity index, ratio of IC50 for recombinant human full length C-terminal His/FLAG-tagged HDAC1 expressed in baculovirus infected Sf9 insect cells using fluorogenic HDAC as substrate measured after 30 mins by fluorescence based analysis to IC50 for recombinant human full length C-terminal […] expressed in baculovirus infected Sf9 insect cells using fluorogenic HDAC as substrate measured after 30 mins by fluorescence based analysis
[4] = molecular target: T1, Protein deacetylase HDAC6; assay: Inhibition of recombinant N-terminal GST-tagged human HDAC6 (1 to 1215 residues) expressed in baculovirus infected sf9 insect cells using RHK-K(Ac)-AMC as substrate after 90 mins by fluorescence assay
Homo sapiens [5] = species on record: Homo sapiens; assay: Selectivity index, ratio of IC50 for recombinant full length C-terminal His/FLAG tagged human HDAC1 (1 to 482 residues) expressed in baculovirus infected sf21 insect cells using RHK-K(Ac)-AMC as substrate after 60 mins by fluorescence assay to IC50 for recombinant N-terminal GST-tagged human HDAC6 (1 to 1215 residues) expressed in baculovirus infected sf9 insect cells using RHK-K(Ac)-AMC as substrate after 90 mins by fluorescence assay
Homo sapiens [6] = species on record: Homo sapiens; assay: Selectivity index, ratio of IC50 for recombinant full length human HDAC1 expressed in Escherichia coli cells using Fluor de Lys as substrate preincubated for 15 mins followed by substrate addition for 60 mins by fluorescence assay to IC50 for recombinant full length human HDAC6 expressed in baculovirus infected sf9 insect cells using Fluor de Lys as substrate preincubated for 15 mins followed by substrate addition for 60 mins by fluorescence assay
[7] = Induction of apoptosis in mouse SM1 cells at 0.1 to 25 uM by caspase3/7 reagent based luminescence assay; assay type: cell-based
Procedure, shortened: (§2)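 SM1 cells treated with HDAC inhibitors, with pan-HDACi and assay controls on every plate. ApoTox-Glo triplex readout: viability fluorescence 400Ex/505Em, cytotoxicity fluorescence 485Ex/520Em, then caspase 3/7 reagent read by luminescence for apoptosis.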

PC-3 = assay: Induction of cell death in human PC3 cells at 0.1 to 25 uM; assay type: cell-based; conditions: pc-3, 25 µM
T-24 = assay: Induction of cell death in human T24 cells at 0.1 to 25 uM; assay type: cell-based; conditions: t-24, 25 µM
[8] = Effect on cell viability in mouse SM1 cells up to 10 uM by ApoTox-Glo triplex assay; assay type: cell-based; procedure, shortened: as §2
[9] = Induction of cell death in mouse SM1 cells at 0.1 to 25 uM; assay type: cell-based
5637 = assay: Induction of cell death in human 5637 cells at 0.1 to 25 uM; assay type: cell-based; conditions: human, 5637, 25 µM
[10] = Cytotoxicity against mouse SM1 cells at 0.1 to 25 uM by ApoTox-Glo triplex assay; assay type: cell-based; procedure, shortened: as §2
[11] = molecular target: T2, Protein deacetylase HDAC6 (Mus musculus) (UniProt Q9Z2V5); assay: Inhibition of HDAC6 in mouse SM1 cells assessed as increase in acetylated alpha-tubulin level at 5 to 10 uM after 24 hrs by Western blot analysis; assay type: cell-based
T2 sequence (whole entry): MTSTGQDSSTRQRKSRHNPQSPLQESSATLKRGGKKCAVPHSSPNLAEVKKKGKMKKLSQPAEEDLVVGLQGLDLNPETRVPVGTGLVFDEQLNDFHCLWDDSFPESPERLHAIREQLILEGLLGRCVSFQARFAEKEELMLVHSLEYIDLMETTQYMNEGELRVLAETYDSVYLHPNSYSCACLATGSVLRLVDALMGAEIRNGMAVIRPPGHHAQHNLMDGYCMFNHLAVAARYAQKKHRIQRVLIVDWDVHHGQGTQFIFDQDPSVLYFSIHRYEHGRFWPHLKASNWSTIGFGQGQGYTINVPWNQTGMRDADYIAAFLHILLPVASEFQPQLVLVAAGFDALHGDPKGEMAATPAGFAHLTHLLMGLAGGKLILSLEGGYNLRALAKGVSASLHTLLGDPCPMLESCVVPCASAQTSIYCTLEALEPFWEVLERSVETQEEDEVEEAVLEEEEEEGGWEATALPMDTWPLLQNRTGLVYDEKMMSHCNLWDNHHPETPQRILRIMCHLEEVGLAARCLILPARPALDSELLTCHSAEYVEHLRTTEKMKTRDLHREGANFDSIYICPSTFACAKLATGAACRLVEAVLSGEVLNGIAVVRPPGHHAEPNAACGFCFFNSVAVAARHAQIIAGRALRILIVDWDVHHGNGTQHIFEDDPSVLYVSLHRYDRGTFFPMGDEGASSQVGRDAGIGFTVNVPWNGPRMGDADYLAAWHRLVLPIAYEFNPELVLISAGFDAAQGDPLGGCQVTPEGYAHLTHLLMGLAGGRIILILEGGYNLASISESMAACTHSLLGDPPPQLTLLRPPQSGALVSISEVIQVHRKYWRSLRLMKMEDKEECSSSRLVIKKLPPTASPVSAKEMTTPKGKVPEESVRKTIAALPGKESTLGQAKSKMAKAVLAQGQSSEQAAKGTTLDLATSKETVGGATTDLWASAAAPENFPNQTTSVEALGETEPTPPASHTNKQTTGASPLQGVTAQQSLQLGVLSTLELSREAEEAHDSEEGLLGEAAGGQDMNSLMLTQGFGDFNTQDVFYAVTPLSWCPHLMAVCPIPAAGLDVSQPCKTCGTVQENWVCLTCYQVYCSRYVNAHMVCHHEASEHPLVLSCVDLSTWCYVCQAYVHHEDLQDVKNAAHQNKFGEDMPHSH

Chain of Histone deacetylase 1 (Q13547 whole entry, the tested form may be a part): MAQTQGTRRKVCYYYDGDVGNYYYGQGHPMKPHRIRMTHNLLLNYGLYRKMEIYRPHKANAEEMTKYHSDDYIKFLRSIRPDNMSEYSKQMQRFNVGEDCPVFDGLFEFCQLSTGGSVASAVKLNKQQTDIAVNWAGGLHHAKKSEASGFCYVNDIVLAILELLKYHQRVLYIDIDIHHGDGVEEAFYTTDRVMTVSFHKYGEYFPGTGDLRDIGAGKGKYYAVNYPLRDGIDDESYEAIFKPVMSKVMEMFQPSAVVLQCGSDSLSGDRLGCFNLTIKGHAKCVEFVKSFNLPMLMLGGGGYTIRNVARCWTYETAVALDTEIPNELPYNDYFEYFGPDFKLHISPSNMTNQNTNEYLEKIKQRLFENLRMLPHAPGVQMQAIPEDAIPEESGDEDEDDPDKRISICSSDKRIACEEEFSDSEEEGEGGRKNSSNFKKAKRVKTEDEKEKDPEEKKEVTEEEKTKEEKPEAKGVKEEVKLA

Compound: O=C(NO)c1cc(CCCCN2CCCc3cc(Cl)ccc32)on1
- IC50 [1]: 0.69 µM
- IC50 (Histone deacetylase 1): 11.2 µM
- Ratio IC50 (Homo sapiens [2]): 16

Compound: O=C(NCCc1cc(C(=O)NO)no1)c1ccc2ccccc2c1
- IC50 [1]: 0.01 µM
- Ratio IC50 (Homo sapiens [2]): 294

Compound: O=C(NO)c1ccc(CN(CCO)C(=O)Cc2ccccc2)cc1
- Ratio IC50 (Homo sapiens [3]): 36

Compound: O=C(NO)c1cc(CCCCc2ccc(Cl)c(Cl)c2)on1
- IC50 (Histone deacetylase 1): > 30 µM

Compound: O=C(NO)c1cc(CCCOc2ccc(Cl)c(Cl)c2)on1
- IC50 [1]: 0.2 µM
- IC50 (Histone deacetylase 1): > 30 µM
- Ratio IC50 (Homo sapiens [2]): > 152

Compound: Cc1nc2ccccc2n1Cc1ccc(C(=O)NO)cc1F
- IC50 [4]: 0.00081 µM
- Ratio IC50 (Homo sapiens [5]): 11100

Compound: O=C(CCc1cc(C(=O)NO)no1)Nc1nc(-c2ccccc2)cs1
- Ratio IC50 (Homo sapiens [2]): 9.9

Compound: CC1(C)CCN(CCCCc2cc(C(=O)NO)no2)c2ccc(Cl)cc21
- IC50 [1]: 1.99 µM
- IC50 (Histone deacetylase 1): > 30 µM
- Ratio IC50 (Homo sapiens [2]): > 15

Compound: CC(C)(C)OC(=O)Nc1ccc(-c2cc(C(=O)NCc3ccc(C(=O)NO)cc3)no2)cc1
- Ratio IC50 (Homo sapiens [2]): 1320

Compound: O=C(NO)c1cc(CCCCn2ccc3cc(Cl)c(Cl)cc32)on1
- IC50 [1]: 4.36 µM
- IC50 (Histone deacetylase 1): > 30 µM
- Ratio IC50 (Homo sapiens [2]): > 7

Compound: O=C(NCCc1cc(C(=O)NO)no1)c1ccccc1
- IC50 [1]: 0.19 µM
- IC50 (Histone deacetylase 1): > 30 µM
- Ratio IC50 (Homo sapiens [2]): > 155

Compound: O=C(NCCc1cc(C(=O)NO)no1)c1cccc(-c2ccccc2)c1
- Ratio IC50 (Homo sapiens [2]): 85

Compound: O=C(NO)c1ccc(Cn2c3c(c4ccccc42)S(=O)(=O)CC3)cc1
- Ratio IC50 (Homo sapiens [6]): 1460

Compound: CN1CCc2c(c3ccccc3n2Cc2ccc(C(=O)NO)cc2)C1 [TUBASTATIN A]
- Activity [7]: Non-Toxic
- Activity (PC-3): Non-Toxic
- Activity (T-24): Non-Toxic
- Activity [8]: Non-Toxic
- Activity [9]: Non-Toxic
- Activity 5637: Non-Toxic
- Activity [10]: Non-Toxic

Compound: CC(C)(C)OC(=O)Nc1ccc(-c2cc(C(=O)NCCCCCCC(=O)NO)no2)cc1
- IC50 (Histone deacetylase 1): 0.0032 µM

Compound: O=C(NO)c1cc(CCCCN2c3ccc(Cl)cc3CCc3cc(Cl)ccc32)on1
- IC50 (Histone deacetylase 1): > 30 µM
- Ratio IC50 (Homo sapiens [2]): > 22

Compound: CCCCN(Cc1ccc(C(=O)NO)cc1)C(=O)Nc1ccccc1 [NEXTURASTAT A]
- Activity [7]: Non-Toxic
- Activity (PC-3): Non-Toxic
- Activity (T-24): Non-Toxic
- Activity [8]: Non-Toxic
- Activity [9]: Non-Toxic
- inhibition [11]: Active
- Activity 5637: Non-Toxic
- Activity [10]: Non-Toxic

Reference: ChEMBL document CHEMBL4354804, “Discovery of a New Isoxazole-3-hydroxamate-Based Histone Deacetylase 6 Inhibitor SS-208 with Antitumor Activity in Syngeneic Melanoma Mouse Models” (J Med Chem, 2019)
